# Bioassay records from PubChem.
# Compounds with a hit are over-represented: about 2% of the library has one in this group of screens.
# C8 TRAIL sens – caspase-8 TRAIL sensitization; NB7+C8 cells + TRAIL, ATPlite viability luminescence; inhibition (viability loss, TRAIL sensitization), % at 10 µM; hit rate 1% among 360,000;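 active = compounds causing at least 50% loss of cell viability in the single-dose screen, relative to plate controls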
# FLuc stim CS – firefly luciferase counter-screen for stimulation assays. AID 1027. P08659. 200,000 tested, under 10 active. ATPlite luciferase biochemical, luminescence, 10 min; 0 = ATP-free wells, 1 = DMSO control. activation factor at 10 µM;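 active = luciferase activation factor, scaled between plate controls, of at least 2 with compound at 10 µM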
# Target sequence (P08659 whole entry, looked up): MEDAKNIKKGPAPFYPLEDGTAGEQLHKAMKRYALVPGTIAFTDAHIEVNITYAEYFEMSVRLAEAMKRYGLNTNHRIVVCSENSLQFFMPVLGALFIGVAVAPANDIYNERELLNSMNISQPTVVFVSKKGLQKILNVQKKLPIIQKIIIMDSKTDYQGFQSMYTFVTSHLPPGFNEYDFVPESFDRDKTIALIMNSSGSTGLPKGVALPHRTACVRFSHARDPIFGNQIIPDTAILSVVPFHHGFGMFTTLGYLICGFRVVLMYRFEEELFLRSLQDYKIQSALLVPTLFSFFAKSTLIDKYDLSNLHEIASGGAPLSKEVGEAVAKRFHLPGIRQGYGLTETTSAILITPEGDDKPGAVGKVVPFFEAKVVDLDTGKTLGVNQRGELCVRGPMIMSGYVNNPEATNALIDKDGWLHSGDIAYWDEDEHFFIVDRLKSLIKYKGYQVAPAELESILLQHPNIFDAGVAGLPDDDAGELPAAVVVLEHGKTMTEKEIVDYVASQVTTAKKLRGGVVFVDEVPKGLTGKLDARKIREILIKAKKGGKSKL
#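 System: cell-free luciferase reagent; medium: PBS as buffer for the ATP substrate; doses: test compounds dosed from 2 mM stocks in 100% DMSO; incubation: 10 min, room temperature; measured by: luminescence from luciferase reaction; read-out: luciferase activation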
# HSP90 inh – blocks HSP90-mediated luciferase refolding in reticulocyte lysate; Rabbit reticulocyte lysate, luciferase refolding luminescence, 3 h; inhibition, % at 5.6 µM; hit rate 0.91% among 290,000; AID 1789;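 active = inhibition above the screen-wide mean plus 3 SD, computed separately per campaign, cut at about 16% in these data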;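 also: 0% = DMSO wells and 100% = 60 µM geldanamycin wells; inhibitors lower the luminescence because luciferase stays unfolded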
# FLuc inhib CS – Photinus pyralis luciferase inhibition counter-screen; ATPLite firefly luciferase biochemical luminescence, 10 min; inhibition, % at 10 µM; hit rate 1.5% among 200,000;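 active = inhibition above about 50% when tested at 10 µM, limit read from the data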
# PPC-1+TRAIL kill – PPC-1 cancer cell killing with TRAIL present | cell killing (% activity), % at 4 µM or 5 µM | hit rate 0.41% among 220,000 | PPC-1 cells + TRAIL, ATPLite viability luminescence;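 active = cell killing above 50% in the first pass at 4 µM, then a duplicate retest at 5 µM averaging 50% or more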;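 also: plate controls were cells with TRAIL plus DMSO for no effect and medium-only wells lacking cells for full effect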
# PPC-1 tox – PPC-1 cell cytotoxicity. AID 1447. cytotoxicity, % at 5 µM. shares compounds with PPC-1+TRAIL kill. PPC-1 viability, ATPlite luminescence, overnight. hit rate 50% among 1,200;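 active = reconfirmed compounds whose average cytotoxicity reaches 50% or more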;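 also: 0% = DMSO-treated cells and 100% = wells holding medium but no cells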
# Active calls of the source: *; . = no result given.
SMILES,C8 TRAIL sens,FLuc stim CS,HSP90 inh,FLuc inhib CS,PPC-1+TRAIL kill,PPC-1 tox
O=c1[nH]c2ccccc2nc1C(Cl)c1ccccc1 (centres undefined),.,1.1,4,-7,1,4
COc1ccc(C[C@H]2CN3C(=NC[C@H]3Cc3ccccc3)N2CCNC(=O)c2ccc(C)c(Br)c2)cc1,39,.,.,.,48,.
O=C(CSc1nnc(-c2ccc(O)cc2)o1)Nc1ccc2c(c1)OCCO2,34,1,1,4,65*,66*
Cc1cc(C(=O)NC2CCCc3c2cnn3-c2ccc(C(C)(C)C)cc2)nn1C (centres undefined),18,.,-3,.,.,.
O=c1c2c(-c3ccccc3)csc2nc2c3ccccc3c(NCCN3CCOCC3)nn12,72*,1,6,0,-6,6
O=C(CCl)N=c1sccn1Cc1ccc(Cl)cc1Cl,97*,1,0,-1,98*,96*
O=S(=O)(c1cccc(-c2nc3ccccc3s2)c1)N1CCCC1,3,1,14,-2,10,8
Nc1nonc1-c1nc2ccccc2n1Cc1ccc(F)cc1Cl,20,1,-3,-1,20,.
Nc1cccc(-c2nc3ccccc3s2)c1,51*,0.2,-3,76*,36,39
COC(=O)c1ccc(C)c(NC(=O)CN(c2ccccc2)S(=O)(=O)N(C)C)c1,3,1.1,1,-7,13,.
O=C(O)COCC(=O)N1CCN(C2c3ccccc3-c3ccccc32)CC1,-11,.,0,.,-12,.
COc1ccc(N2CCN(C(=O)/C=C/[C@H]3O[C@@H](n4ccc(=O)[nH]c4=O)[C@H](O)[C@@H]3O)CC2)cc1,-13,.,.,.,.,.
CC1CN/C(=C\C(=O)c2ccccc2)C(=O)N1 (centres undefined),2,0.8,2,20,24,.
O=C(c1ccco1)N1CCN(C(=O)c2ccco2)CC1,-8,.,.,.,.,.
O=C(/C=C/c1ccccc1)c1c[nH]c2ccccc12,58*,.,0,.,61*,66*
CC(=O)N(c1ccc(Cl)cc1)c1cn(C(C)=O)c2ccccc12,-19,1,-4,-3,13,.
Cc1cc(N/C=C/C(=O)c2ccccc2)ccc1Br,43,.,2,.,.,.
CCOC(=O)C1=C(C)NC(C)=C(C(=O)OCC)C1C(=O)OCC(=O)N(C)C,-3,.,7,.,21,.
O=c1[nH][nH]c(-c2ccccc2)c1-c1ccccc1,1,.,.,.,.,.
O=S(=O)(c1ccc(Cl)cc1)N1CCN=C1SCc1ccc(Cl)c(Cl)c1,-2,1,4,-3,0,.
O=C(C[n+]1cccc(/C=N/O)c1)NC(=O)Nc1ccccc1,2,.,.,.,.,.
CCCS(=O)(=O)NC(=O)C1(C)CCN(C(=O)c2cccnc2Oc2ccccc2)C1 (centres undefined),-16,.,.,.,.,.
COC(OC)C1(CCc2ccccc2)NC(=O)NC1=O (centres undefined),-20,.,.,.,.,.
Cc1ccc(NC(=S)Nc2cccc3cnccc23)cc1C,30,1,5,0,3,-9
Cc1cc(C(=O)OCC(=O)N2CCC(C)CC2)c2ccccc2n1,5,.,.,.,.,.
SMILES,C8 TRAIL sens,FLuc stim CS,HSP90 inh,FLuc inhib CS,PPC-1+TRAIL kill,PPC-1 tox
Nc1ccc2c3c(ccc([N+](=O)[O-])c13)CC2,4,.,.,.,.,.
O=S1(=O)N=C(Nc2nc3c(s2)CCCC3)c2ccccc21,75*,0.1,3,87*,60*,60*
COc1ccc(CC(=O)Nc2cccc(-c3nnc(-c4ccc(C)cc4)o3)c2)cc1OC,90*,0.8,-1,16,16,.
Cc1[nH]n(-c2ccccc2)c(=O)c1/C=N/Nc1nncc(-c2ccccc2)n1,58*,0.1,1,85*,63*,58*
O=C(N/N=C/C(Cl)=C/c1ccccc1)c1cnccn1,21,0.4,-3,56*,16,.
O=C(/C=C/Nc1ccc(F)cc1)c1ccc(Br)cc1,25,0.6,3,39,13,.
O=C(NCc1ccccc1)c1cc(C2CCCCN2C(=O)OCCF)on1 (centres undefined),-10,.,.,.,.,.
Cc1nnc(NC(=O)Nc2cccc(Cl)c2)s1,-7,1,-3,-1,6,.
COc1cc(C(=O)NCCNC(=O)C2CCCNC2=O)cc(OC)c1OC (centres undefined),3,.,-1,.,15,.
Cc1ccc(C(=O)CC2(O)C(=O)N(C)c3ccccc32)s1 (centres undefined),1,1,-2,-1,36,.
